Calls of active or inactive are those of the source. The calls are words filed in the database; no cut-off is given here.
Legend:
[1] = target: Mitogen-activated protein kinase 1 (Homo sapiens, UniProt P28482); test: Inhibition of ERK2 (unknown origin) using […] as substrate after 40 mins by ADP-Glo luminescence assay
[2] = target: Mitogen-activated protein kinase 3 (Homo sapiens, UniProt P27361); test: Inhibition of ERK1 (unknown origin) using […] as substrate after 40 mins by ADP-Glo luminescence assay
HCT-116 [3] = test: Antiproliferative activity against human HCT116 cells after 72 hrs by MTT assay; assay type: functional, cell-based; details: HCT-116, 72 h
WM 266-4 = test: Antiproliferative activity against human WM266.4 cells after 72 hrs by MTT assay; assay type: functional, cell-based; details: WM 266-4, 72 h
SW626 = test: Antiproliferative activity against human SW626 cells after 72 hrs by MTT assay; assay type: functional, cell-based; details: SW626, 72 h
COLO 205 = test: Antiproliferative activity against human COLO205 cells after 72 hrs by MTT assay; assay type: functional, cell-based; details: COLO 205, 72 h
K562 = test: Antiproliferative activity against human K562 cells after 72 hrs by MTT assay; assay type: functional, cell-based; details: K562, 72 h
HCT-116 [4] = test: Induction of apoptosis in human HCT116 cells assessed as increase in condense bright apoptotic nuclei formation at 1 uM by Hoechst 33258 staining-based assay; assay type: functional, cell-based
Summary of the method: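 After compound incubation, HCT116 cells stained with Hoechst 33258 and examined for condensed, bright apoptotic nuclei; n=3 per group.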

[5] = target: T1, Mitogen-activated protein kinase; ERK1/ERK2 (Homo sapiens) (UniProt P27361+P28482); test: Inhibition of ERK1/2 phosphorylation at Thr202/Tyr204 residues in human HCT116 cells by Western blot analysis; assay type: cell-based
Summary of the method: (§1)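 Phosphorylation of ERK1/2 and RSK in HCT116 cells measured by western blot over a range of compound concentrations; means ± SD of three independent experiments, each condition run in triplicate.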

[6] = target: T1, Mitogen-activated protein kinase; ERK1/ERK2 (Homo sapiens); test: Inhibition of ERK1/2 in human HCT116 cells assessed as reduction in RSK phosphorylation at Thr359/Ser363 residues by Western blot analysis; assay type: cell-based; summary of the method: as §1
[7] = Half life in Sprague-Dawley rat at 50 mg/kg, po by LC/MS/MS analysis; assay type: ADME, organism-based; details: in vivo
Summary of the method: (§2)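 Sprague-Dawley rats dosed intravenously at 5 mg/kg or orally at 50 mg/kg; pharmacokinetic parameters derived from the plasma concentration data.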

[8] = Cmax in Sprague-Dawley rat at 50 mg/kg, po by LC/MS/MS analysis; assay type: ADME, organism-based; set-up: dose 50 mg/kg, route oral; details: in vivo; summary of the method: as §2
[9] = AUC (0 to t) in Sprague-Dawley rat at 50 mg/kg, po by LC/MS/MS analysis; assay type: ADME, organism-based; details: in vivo; summary of the method: as §2
[10] = MRT (0 to t) in Sprague-Dawley rat at 50 mg/kg, po by LC/MS/MS analysis; assay type: ADME, organism-based; details: in vivo; summary of the method: as §2
[11] = Oral bioavailability in Sprague-Dawley rat at 50 mg/kg by LC/MS/MS analysis; assay type: ADME, organism-based; details: in vivo; summary of the method: as §2
NCM460 = test: Cytotoxicity against human NCM460 cells assessed as reduction in cell viability at 10000 nM after 72 hrs by MTT assay; assay type: cell-based; details: ncm460, 72 h, 10 µM
HCT-116 [12] = test: Antitumor activity against human HCT116 cells xenografted in Balb/c nude mouse assessed as tumor growth inhibition at 50 mg/kg, po qd for 30 days and measured every 3 days by calliper method relative to control; assay type: functional; details: HCT-116, po, read-out: TGI
Summary of the method: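 Nude mice bearing HCT-116 xenografts; test article given as hydrochloride salt, 50 mg/kg orally once daily for 30 days; efficacy expressed as percent tumor growth inhibition.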

HCT-116 [13] = test: Induction of apoptosis in human HCT116 cells assessed as early apoptotic cells at 1 uM after 72 hrs by annexin V-FITC and propidium iodide staining based flow cytometric analysis (reference value: 3.88%); assay type: functional
Summary of the method: (§3)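 HCT116 cells treated with compound, PI-stained, and analysed for apoptosis by flow cytometry; means ± SD of three independent experiments, each condition in triplicate.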

HCT-116 [14] = test: Induction of apoptosis in human HCT116 cells assessed as late apoptotic cells at 1 uM after 72 hrs by annexin V-FITC and propidium iodide staining based flow cytometric analysis (reference value: 1.20%); assay type: functional; summary of the method: as §3
HCT-116 [15] = test: Induction of apoptosis in human HCT116 cells assessed as necrotic cells at 1 uM after 72 hrs by annexin V-FITC and propidium iodide staining based flow cytometric analysis (reference value: 0.21%); assay type: functional; summary of the method: as §3
HCT-116 [16] = test: Induction of apoptosis in human HCT116 cells assessed as viable cells at 1 uM after 72 hrs by annexin V-FITC and propidium iodide staining based flow cytometric analysis (reference value: 94.3%); assay type: functional; details: HCT-116, 72 h, read-out: Activity; summary of the method: as §3
HCT-116 [17] = test: Cell cycle arrest in human HCT116 cells assessed as accumulation at G0/G1 phase at 1 uM after 72 hrs by annexin V-FITC and propidium iodide staining based flow cytometric analysis (reference value: 44.3%); assay type: functional
HCT-116 [18] = test: Cell cycle arrest in human HCT116 cells assessed as accumulation at G2/M phase at 1 uM after 72 hrs by annexin V-FITC and propidium iodide staining based flow cytometric analysis (reference value: 43.5%); assay type: functional
[19] = Toxicity against Balb/c nude mouse xenografted with human HCT116 cells assessed as reduction in body weight at 50 mg/kg, po qd for 30 days and measured every 3 days; assay type: organism-based; details: in vivo
Summary of the method: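 HCT-116 xenograft nude mice dosed at 50 mg/kg orally once daily for 30 days; body weight recorded every 3 days.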

Chain of Mitogen-activated protein kinase 3 (P27361 whole entry): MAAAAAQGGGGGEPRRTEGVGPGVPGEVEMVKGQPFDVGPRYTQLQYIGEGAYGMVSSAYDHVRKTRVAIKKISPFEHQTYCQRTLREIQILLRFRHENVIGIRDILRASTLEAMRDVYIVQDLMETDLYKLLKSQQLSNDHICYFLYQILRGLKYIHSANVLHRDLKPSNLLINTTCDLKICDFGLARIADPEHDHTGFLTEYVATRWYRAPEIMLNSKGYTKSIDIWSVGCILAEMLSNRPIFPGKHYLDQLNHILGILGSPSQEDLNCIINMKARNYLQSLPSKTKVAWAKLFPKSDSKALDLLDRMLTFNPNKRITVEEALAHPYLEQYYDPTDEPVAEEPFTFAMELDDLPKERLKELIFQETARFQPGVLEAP
Chain of Mitogen-activated protein kinase 1 (P28482 whole entry): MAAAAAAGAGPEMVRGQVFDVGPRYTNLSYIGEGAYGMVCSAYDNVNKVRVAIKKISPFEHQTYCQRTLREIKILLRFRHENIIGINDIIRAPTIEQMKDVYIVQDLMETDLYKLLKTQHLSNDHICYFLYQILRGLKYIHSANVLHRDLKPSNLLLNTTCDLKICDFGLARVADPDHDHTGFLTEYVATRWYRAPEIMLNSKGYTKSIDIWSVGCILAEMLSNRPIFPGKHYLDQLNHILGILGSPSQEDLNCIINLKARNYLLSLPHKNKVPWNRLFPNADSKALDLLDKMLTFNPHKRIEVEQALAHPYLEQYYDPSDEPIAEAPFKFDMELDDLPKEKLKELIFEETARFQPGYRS
T1 sequence (P27361 whole entry, looked up): as the sequence (P27361 whole entry) above
T1 sequence (P28482 whole entry, looked up): as the sequence (P28482 whole entry) above

O=C1c2cc(-c3ccnc(NC4CCOCC4)n3)ccc2CN1Cc1ccc(Cl)cc1
IC50 [1]: 35.6 nM

O=C1c2cc(-c3ccnc(NC4CCOCC4)n3)ccc2CN1C(CO)c1ccc(Cl)cc1 (configuration not stated)
IC50 [1]: 30.4 nM

O=C1c2cc(-c3ccnc(NC4CCOCC4)n3)ccc2CN1[C@H](CO)c1cccc(Cl)c1
IC50 [1]: 0.8 nM

Cn1nccc1Nc1nccc(-c2ccc3c(c2)C(=O)N(Cc2ccc(Cl)c(F)c2)C3)n1
IC50 [1]: 5.6 nM

O=C1c2cc(-c3ccnc(NC4CCCCC4)n3)ccc2CN1C(CO)c1cccc(Cl)c1 (configuration not stated)
IC50 [1]: 7.2 nM

O=C1c2cc(-c3ccnc(NCCCO)n3)ccc2CN1C(CO)c1cccc(Cl)c1 (configuration not stated)
IC50 [1]: 38.4 nM

Cn1nccc1Nc1nccc(-c2ccc3c(c2)C(=O)N(C(CO)c2cccc(Cl)c2)C3)n1 (configuration not stated)
IC50 [1]: 1.9 nM
IC50 [2]: 3.6 nM
IC50 (HCT-116 [3]): 251 nM
IC50 (WM 266-4): 217 nM
IC50 (SW626): 252 nM
IC50 (COLO 205): 252 nM
IC50 (K562): 2930 nM

O=C1c2cc(-c3ccnc(Nc4ccc(F)cc4)n3)ccc2CN1Cc1cccc(Cl)c1
IC50 [1]: > 1000 nM

Cn1cc(Nc2nccc(-c3ccc4c(c3)C(=O)N(Cc3cccc(Cl)c3)C4)n2)cn1
IC50 [1]: 3.6 nM
IC50 [2]: 21 nM
IC50 (HCT-116 [3]): 148 nM
IC50 (WM 266-4): 174 nM
IC50 (SW626): 209 nM
IC50 (COLO 205): 204 nM
IC50 (K562): 2740 nM

Cn1ccc(Nc2nccc(-c3ccc4c(c3)C(=O)N(C(CO)c3cccc(Cl)c3)C4)n2)n1 (configuration not stated)
IC50 [1]: 25.6 nM

O=C1c2cc(-c3ccnc(NC4CCOCC4)n3)ccc2CN1Cc1ccc(Cl)c(F)c1
IC50 [1]: 17.8 nM

Cn1cc(Nc2nccc(-c3ccc4c(c3)C(=O)N([C@@H](CO)c3cccc(Cl)c3)C4)n2)cn1
IC50 [1]: 633 nM

O=C1c2cc(-c3ccnc(Nc4ccncc4)n3)ccc2CN1Cc1cccc(Cl)c1
IC50 [1]: 36.3 nM

Cn1cc(Nc2nccc(-c3ccc4c(c3)C(=O)N([C@H](CO)c3cccc(Cl)c3)C4)n2)cn1
IC50 [1]: 1.1 nM

Cc1cccc(CN2Cc3ccc(-c4ccnc(Nc5ccnn5C)n4)cc3C2=O)n1
IC50 [1]: > 1000 nM

O=C1c2cc(-c3ccnc(Nc4nccs4)n3)ccc2CN1C(CO)c1cccc(Cl)c1 (configuration not stated)
IC50 [1]: 22.3 nM

O=C1c2cc(-c3ccnc(NC4CCOCC4)n3)ccc2CN1C(CO)c1cccc(Cl)c1 (configuration not stated) [listing 1 of 2 here]
Activity (HCT-116 [4]): Active
inhibition [5]: Dose-dependent effect
inhibition [6]: Dose-dependent effect

Cl.O=C1c2cc(-c3ccnc(NC4CCOCC4)n3)ccc2CN1Cc1cccc(Cl)c1
half-life [7]: 0.37 h
Cmax [8]: 747 ng/mL
AUC(0-t) [9]: 1280 ng·h/mL
MRT last [10]: 1.2 h
bioavailability [11]: 6.9%

O=C1c2cc(-c3ccnc(NC4CCOCC4)n3)ccc2CN1Cc1cccc(Cl)c1
IC50 [1]: 1.6 nM
IC50 [2]: 3.3 nM
IC50 (HCT-116 [3]): 150 nM
IC50 (WM 266-4): 220 nM
IC50 (SW626): 255 nM
IC50 (COLO 205): 170 nM
IC50 (K562): 1550 nM

O=C1c2cc(-c3ccnc(NC4CCOCC4)n3)ccc2CN1C(CO)c1ccc(Cl)c(Cl)c1 (configuration not stated)
IC50 [1]: 3.1 nM

O=C1c2cc(-c3ccnc(NCCO)n3)ccc2CN1C(CO)c1cccc(Cl)c1 (configuration not stated)
IC50 [1]: 17.6 nM

Cl.O=C1c2cc(-c3ccnc(NC4CCOCC4)n3)ccc2CN1C(CO)c1cccc(Cl)c1 (configuration not stated)
half-life [7]: 3.6 h
Cmax [8]: 1920 ng/mL
AUC(0-t) [9]: 8380 ng·h/mL
MRT last [10]: 3.4 h
bioavailability [11]: 22.5%

Cn1cc(Nc2nccc(-c3ccc4c(c3)C(=O)N(C(CO)c3cccc(Cl)c3)C4)n2)cn1 (configuration not stated)
IC50 [1]: 1.2 nM
IC50 [2]: 4.1 nM
IC50 (HCT-116 [3]): 201 nM
IC50 (WM 266-4): 211 nM
IC50 (SW626): 206 nM
IC50 (COLO 205): 227 nM
Activity (NCM460): Non-Toxic
IC50 (K562): 3820 nM

O=C1c2cc(-c3ccnc(NC4CCOCC4)n3)ccc2CN1C(CO)c1cccc(Cl)c1 (configuration not stated) [listing 2 of 2 here]
inhibition in vivo at 50 mg/kg (HCT-116 [12]): 71%
IC50 [1]: 0.7 nM
IC50 [2]: 1.5 nM
IC50 (HCT-116 [3]): 155 nM
IC50 (WM 266-4): 260 nM
IC50 (SW626): 247 nM
IC50 (COLO 205): 194 nM
Activity (NCM460): Non-Toxic
Activity (HCT-116 [13]): 27.7%
Activity (HCT-116 [14]): 10.4%
Activity (HCT-116 [15]): 0.12%
viability at 1 µM (HCT-116 [16]): 61.3%
Activity (HCT-116 [17]): 58%
Activity (HCT-116 [18]): 29.5%
Activity [19]: Non-Toxic
IC50 (K562): 3190 nM

Cn1nnnc1Nc1nccc(-c2ccc3c(c2)C(=O)N(C(CO)c2cccc(Cl)c2)C3)n1 (configuration not stated)
IC50 [1]: 19.8 nM

O=C1c2cc(-c3ccnc(Nc4ncco4)n3)ccc2CN1C(CO)c1cccc(Cl)c1 (configuration not stated)
IC50 [1]: 93.3 nM

O=C1c2cc(-c3ccnc(NC4CCNC4)n3)ccc2CN1C(CO)c1cccc(Cl)c1 (configuration not stated)
IC50 [1]: > 1000 nM

Cn1nccc1Nc1nccc(-c2ccc3c(c2)C(=O)N(Cc2cccnc2)C3)n1
IC50 [1]: > 1000 nM

O=C1c2cc(-c3ccnc(NC4CCNCC4)n3)ccc2CN1C(CO)c1cccc(Cl)c1 (configuration not stated)
IC50 [1]: > 1000 nM

O=C1c2cc(-c3ccnc(NC4CCOCC4)n3)ccc2CN1Cc1ccc(F)c(Cl)c1
IC50 [1]: 2.9 nM

O=C1c2cc(-c3ccnc(NC4CCOCC4)n3)ccc2CN1[C@@H](CO)c1cccc(Cl)c1
IC50 [1]: 201 nM

O=C1c2cc(-c3ccnc(NC4CCOC4)n3)ccc2CN1C(CO)c1cccc(Cl)c1 (configuration not stated)
IC50 [1]: 5.4 nM

Cn1nccc1Nc1nccc(-c2ccc3c(c2)C(=O)N(Cc2ccccn2)C3)n1
IC50 [1]: > 1000 nM

CC(C)Nc1nccc(-c2ccc3c(c2)C(=O)N(C(CO)c2cccc(Cl)c2)C3)n1 (configuration not stated)
IC50 [1]: 11.2 nM

O=C1c2cc(-c3ccnc(NC4CCC(O)CC4)n3)ccc2CN1C(CO)c1cccc(Cl)c1 (configuration not stated)
IC50 [1]: 2.7 nM

Cn1nccc1Nc1nccc(-c2ccc3c(c2)C(=O)N(Cc2cccc(Cl)c2)C3)n1
IC50 [1]: 3.5 nM
IC50 (K562): 2870 nM

— ChEMBL document CHEMBL4422627, “Discovery of potent, orally bioavailable ERK1/2 inhibitors with isoindolin-1-one structure by structure-based drug design” (Eur J Med Chem, 2019)
